Common to all, as to type: functional
The species named for assay [1] is Rattus norvegicus. The assay is described as follows: Antiovulatory activity was expressed as the percentage of 8 rats blocked at a dose 3 ug. Summed up:
(§1)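 Sprague-Dawley rats given peptide by subcutaneous injection at noon on the day of proestrus, in 40% propane-1,2-diol–0.9% saline vehicle. Oviducts examined for ova the following day.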

The species entered for assay [2] is Rattus norvegicus. The assay is described as follows: Antiovulatory activity was expressed as the percentage of 9 rats blocked at a dose 1 ug. Summed up: as §1
The species entered for assay [3] is Rattus norvegicus. The assay is described as follows: Antiovulatory activity was expressed as the percentage of 8 rats blocked at a dose 1 ug. Summed up: as §1
The species named for assay [4] is Rattus norvegicus. Put plainly: Antiovulatory activity was expressed as the percentage of 10 rats blocked at a dose 0.5 ug. Summed up:
as §1

The species named for assay [5] is Rattus norvegicus. The assay is described as follows: Antiovulatory activity was expressed as the percentage of 10 rats blocked at a dose 3 ug. Summed up:
as §1

For assay [6], the species on record is Rattus norvegicus. Put plainly: Antiovulatory activity was expressed as the percentage of 10 rats blocked at a dose 1 ug. The method in brief: as §1
The species named for assay [7] is Rattus norvegicus. Put plainly: Antiovulatory activity was expressed as the percentage of 9 rats blocked at a dose 3 ug. Summed up:
as §1

Assay [8] is filed under the species Rattus norvegicus. The assay is described as follows: Antiovulatory activity was expressed as the percentage of 16 rats blocked at a dose 1 ug. Summed up: as §1
The species named for assay [9] is Rattus norvegicus. The assay is described as follows: Antiovulatory activity was expressed as the percentage of 7 rats blocked at a dose 3 ug. The method in brief:
as §1

For assay [10], the species on record is Rattus norvegicus. Put plainly: Antiovulatory activity was expressed as the percentage of 9 rats blocked at a dose 7.5 ug. Summed up:
as §1

For assay [11], the species on record is Rattus norvegicus. The assay is described as follows: Antiovulatory activity was expressed as the percentage of 8 rats blocked at a dose 7.5 ug. The method in brief:
as §1

Non-standard residues stand in square brackets, D forms with d. Residues, ends and D or L forms follow the SMILES beside them. d(hArg(Et2)) = CCN=C(NCC)NCCCC[C@@H](N)C(=O)O; dPhe(4-Cl) = N[C@H](Cc1ccc(Cl)cc1)C(=O)O; d2Nal = N[C@H](Cc1ccc2ccccc2c1)C(=O)O

In assay [1], `CC(=O)N[C@H](Cc1ccc(Cl)cc1)C(=O)N[C@H](Cc1ccccc1)C(=O)N[C@H](Cc1ccccc1)C(=O)N[C@@H](CO)C(=O)N[C@@H](Cc1ccc(O)cc1)C(=O)N[C@H](CCCN=C(N)N)C(=O)N[C@@H](Cc1ccccc1)C(=O)N[C@@H](CCCN=C(N)N)C(=O)N1CCC[C@H]1C(=O)N[C@H](C)C(N)=O` gave an Antiovulatory activity of 63%.
Turning to `CC(=O)N[C@H](Cc1ccc2ccccc2c1)C(=O)N[C@H](Cc1ccccc1)C(=O)N[C@H](Cc1ccc(O)cc1)C(=O)N[C@@H](CO)C(=O)N[C@@H](Cc1ccc(O)cc1)C(=O)N[C@H](CCCN=C(N)N)C(=O)N[C@@H](Cc1ccccc1)C(=O)N[C@@H](CCCN=C(N)N)C(=O)N1CCC[C@H]1C(=O)N[C@H](C)C(N)=O`, the Antiovulatory activity in assay [2] came to 0%.
`CC(=O)N[C@H](Cc1ccc2ccccc2c1)C(=O)N[C@H](Cc1ccc(O)cc1)C(=O)N[C@H](Cc1ccc(O)cc1)C(=O)N[C@@H](CO)C(=O)N[C@@H](Cc1ccc(O)cc1)C(=O)N[C@H](CCCN=C(N)N)C(=O)N[C@@H](Cc1ccccc1)C(=O)N[C@@H](CCCN=C(N)N)C(=O)N1CCC[C@H]1C(=O)N[C@H](C)C(N)=O` showed an Antiovulatory activity in assay [3] of 0%.
For the compound `CC(=O)N[C@H](Cc1ccc2ccccc2c1)C(=O)N[C@H](Cc1ccc(Cl)cc1)C(=O)N[C@H](Cc1ccc(Cl)cc1)C(=O)N[C@@H](CO)C(=O)N[C@@H](Cc1ccc(O)cc1)C(=O)N[C@H](CCCN=C(N)N)C(=O)N[C@@H](Cc1ccccc1)C(=O)N[C@@H](CCCN=C(N)N)C(=O)N1CCC[C@H]1C(=O)N[C@H](C)C(N)=O`, the Antiovulatory activity in [1] came to 63%; in assay [3], 0%.
Regarding `CC(=O)N[C@H](Cc1ccc2ccccc2c1)C(=O)N[C@H](Cc1ccccc1)C(=O)N[C@H](Cc1ccccc1)C(=O)N[C@@H](CO)C(=O)N[C@@H](Cc1ccc(O)cc1)C(=O)N[C@H](CCCN=C(N)N)C(=O)N[C@@H](CC1CCCCC1)C(=O)N[C@@H](CCCN=C(N)N)C(=O)N1CCC[C@H]1C(=O)N[C@H](C)C(N)=O`, in assay [4], the Antiovulatory activity turned out to be 80%.
For the compound `CC(=O)N[C@H](Cc1ccc2ccccc2c1)C(=O)N[C@H](Cc1ccc(Cl)cc1)C(=O)N[C@H](Cc1ccccc1)C(=O)N[C@@H](CO)C(=O)N[C@@H](Cc1ccc(O)cc1)C(=O)N[C@H](CCCN=C(N)N)C(=O)N[C@@H](Cc1ccccc1)C(=O)N[C@@H](CCCN=C(N)N)C(=O)N1CCC[C@H]1C(=O)N[C@H](C)C(N)=O`, the Antiovulatory activity in assay [2] came to 56%; in [4], 10%.
In the case of `CC(=O)N[C@H](Cc1c[nH]c2ccccc12)C(=O)N[C@H](Cc1ccccc1)C(=O)N[C@H](Cc1ccccc1)C(=O)N[C@@H](CO)C(=O)N[C@@H](Cc1ccc(O)cc1)C(=O)N[C@H](CCCN=C(N)N)C(=O)N[C@@H](Cc1ccccc1)C(=O)N[C@@H](CCCN=C(N)N)C(=O)N1CCC[C@H]1C(=O)N[C@H](C)C(N)=O`, the Antiovulatory activity in assay [5] was 0%.
On to `CC(=O)N[C@H](Cc1ccc(Cl)cc1)C(=O)N[C@H](Cc1ccc(Cl)cc1)C(=O)N[C@H](Cc1c[nH]c2ccccc12)C(=O)N[C@@H](CO)C(=O)N[C@@H](Cc1ccc(O)cc1)C(=O)N[C@H](CCCN=C(N)N)C(=O)N[C@@H](Cc1ccccc1)C(=O)N[C@@H](CCCN=C(N)N)C(=O)N1CCC[C@H]1C(=O)N[C@H](C)C(N)=O` (HELM PEPTIDE1{[ac].[O=C([C@@H](Cc1ccc(Cl)cc1)N[*:1])[*:2]].[O=C([C@@H](Cc1ccc(Cl)cc1)N[*:1])[*:2]].[dW].S.Y.[dR].F.R.P.[dA].[am]}$$$$V2.0), for which the figures for the Antiovulatory activity in assay [6] and in assay [5] were 70% and 100%, respectively.
`CCNC(=NCCCC[C@@H](NC(=O)[C@H](Cc1ccc(O)cc1)NC(=O)[C@H](CO)NC(=O)[C@@H](Cc1c[nH]c2ccccc12)NC(=O)[C@@H](Cc1ccc(Cl)cc1)NC(=O)[C@@H](Cc1ccc2ccccc2c1)NC(C)=O)C(=O)N[C@@H](Cc1ccccc1)C(=O)N[C@@H](CCCN=C(N)N)C(=O)N1CCC[C@H]1C(=O)N[C@H](C)C(N)=O)NCC` (Ac-[d2Nal][dPhe(4-Cl)][dW]SY[d(hArg(Et2))]FRP[dA]-NH2) displayed an Antiovulatory activity in assay [3] of 63%.
With `CC(=O)N[C@H](Cc1ccc2ccccc2c1)C(=O)N[C@H](Cc1ccc2ccccc2c1)C(=O)N[C@H](Cc1ccc2ccccc2c1)C(=O)N[C@@H](CO)C(=O)N[C@@H](Cc1ccc(O)cc1)C(=O)N[C@H](CCCN=C(N)N)C(=O)N[C@@H](Cc1ccccc1)C(=O)N[C@@H](CCCN=C(N)N)C(=O)N1CCC[C@H]1C(=O)N[C@H](C)C(N)=O`, the Antiovulatory activity in [7] came to 15%.
On to `CC(=O)N[C@H](Cc1ccc2ccccc2c1)C(=O)N[C@H](Cc1ccc(O)cc1)C(=O)N[C@H](Cc1ccccc1)C(=O)N[C@@H](CO)C(=O)N[C@@H](Cc1ccc(O)cc1)C(=O)N[C@H](CCCN=C(N)N)C(=O)N[C@@H](Cc1ccccc1)C(=O)N[C@@H](CCCN=C(N)N)C(=O)N1CCC[C@H]1C(=O)N[C@H](C)C(N)=O`, for which the Antiovulatory activity in [8] turned out to be 0%; in assay [9], 14%.
In turn, `CC(=O)N[C@H](Cc1ccc2ccccc2c1)C(=O)N[C@H](Cc1ccc2ccccc2c1)C(=O)N[C@H](Cc1ccccc1)C(=O)N[C@@H](CO)C(=O)N[C@@H](Cc1ccc(O)cc1)C(=O)N[C@H](CCCN=C(N)N)C(=O)N[C@@H](Cc1ccccc1)C(=O)N[C@@H](CCCN=C(N)N)C(=O)N1CCC[C@H]1C(=O)N[C@H](C)C(N)=O` came in with an Antiovulatory activity in assay [5] of 100%.
As for `CC(=O)N[C@H](Cc1ccccc1)C(=O)N[C@H](Cc1ccccc1)C(=O)N[C@H](Cc1ccccc1)C(=O)N[C@@H](CO)C(=O)N[C@@H](Cc1ccc(O)cc1)C(=O)N[C@H](CCCN=C(N)N)C(=O)N[C@@H](Cc1ccccc1)C(=O)N[C@@H](CCCN=C(N)N)C(=O)N1CCC[C@H]1C(=O)N[C@H](C)C(N)=O`, in assay [1], the Antiovulatory activity was 0%.
In the case of `CC(=O)N[C@H](Cc1ccc2ccccc2c1)C(=O)N[C@H](Cc1ccc2ccccc2c1)C(=O)N[C@H](Cc1c(F)c(F)c(F)c(F)c1F)C(=O)N[C@@H](CO)C(=O)N[C@@H](Cc1ccc(O)cc1)C(=O)N[C@H](CCCN=C(N)N)C(=O)N[C@@H](Cc1ccccc1)C(=O)N[C@@H](CCCN=C(N)N)C(=O)N1CCC[C@H]1C(=O)N[C@H](C)C(N)=O`, in assay [10], the Antiovulatory activity is given as 0%.
In assay [5], `CC(=O)N[C@H](Cc1ccc2ccccc2c1)C(=O)N[C@H](Cc1ccc2ccccc2c1)C(=O)N[C@H](Cc1c[nH]cn1)C(=O)N[C@@H](CO)C(=O)N[C@@H](Cc1ccc(O)cc1)C(=O)N[C@H](CCCN=C(N)N)C(=O)N[C@@H](Cc1ccccc1)C(=O)N[C@@H](CCCN=C(N)N)C(=O)N1CCC[C@H]1C(=O)N[C@H](C)C(N)=O` gave an Antiovulatory activity of 0%.
In assay [11], `CC(=O)N[C@H](Cc1ccc(Cl)cc1)C(=O)N[C@H](Cc1ccc(Cl)cc1)C(=O)N[C@H](Cc1c[nH]c2ccccc12)C(=O)N[C@@H](CO)C(=O)N[C@@H](Cc1ccc(O)cc1)C(=O)N[C@H](Cc1ccc2ccccc2c1)C(=O)N[C@@H](Cc1ccccc1)C(=O)N[C@@H](CCCN=C(N)N)C(=O)N1CCC[C@H]1C(=O)N[C@H](C)C(N)=O` displayed an Antiovulatory activity of 0%.
On the same count and under the same terms, the same measure for `CC(=O)N[C@H](Cc1ccc(Cl)cc1)C(=O)N[C@H](Cc1ccc(Cl)cc1)C(=O)N[C@H](Cc1c[nH]c2ccccc12)C(=O)N[C@@H](CO)C(=O)N[C@@H](Cc1ccc(O)cc1)C(=O)N[C@H](Cc1ccccc1)C(=O)N[C@@H](Cc1ccccc1)C(=O)N[C@@H](CCCN=C(N)N)C(=O)N1CCC[C@H]1C(=O)N[C@H](C)C(N)=O`: 8%.
